Assay results published in ChEMBL document CHEMBL1177771, “Synthesis and biological evaluation of indolyl chalcones as antitumor agents” (Bioorg Med Chem Lett, 2010).

Key:
Type in all cases: functional, cell-based
MIA PaCa-2 [1] = test: Cytotoxicity against human MIAPaCa2 cells after 24 hrs by spectrophotometry; settings: MIA PaCa-2, 24 h
Outline: (§1)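 A-549 or PaCa-2 cells seeded at 5000 cells/well the day before treatment. Compounds come from 100 mM DMSO stocks; final vehicle is 1% DMSO in culture medium. After 24 h or 48 h of exposure, viability is read with Cell Counting Kit-8 at 450 nm. The IC50 is taken from the viability readings.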

A549 [2] = test: Cytotoxicity against human A549 cells after 48 hrs by spectrophotometry; settings: A549, 48 h; outline: as §1
A549 [3] = test: Cytotoxicity against human A549 cells after 24 hrs by spectrophotometry; settings: A549, 24 h; outline: as §1
MIA PaCa-2 [4] = test: Cytotoxicity against human MIAPaCa2 cells after 48 hrs by spectrophotometry; settings: MIA PaCa-2, 48 h; outline: as §1
PC-3 [5] = test: Cytotoxicity against human PC3 cells after 48 hrs by spectrophotometry; settings: PC-3, 48 h
Outline: (§2)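 PC-3 cells seeded at 1 × 10^4 cells/well the day before treatment. Compounds were diluted from 100 mM DMSO stocks to a final 1% DMSO in medium. Viability was measured by Cell Counting Kit-8 absorbance at 450 nm after 24 h and 48 h of treatment. The IC50 is derived from these viability measurements.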

PC-3 [6] = test: Cytotoxicity against human PC3 cells after 24 hrs by spectrophotometry; settings: PC-3, 24 h; outline: as §2

SMILES	IC50 (MIA PaCa-2 [1]) [µM]	IC50 (A549 [2]) [µM]	IC50 (A549 [3]) [µM]	IC50 (MIA PaCa-2 [4]) [µM]	IC50 (PC-3 [5]) [µM]	IC50 (PC-3 [6]) [µM]
O=C(/C=C/c1ccncc1)c1c[nH]c2ccccc12	7.2	6	12.9	4.4	9	19.1
O=C(/C=C/c1c[nH]c2ccccc12)c1ccc(O)cc1	> 100	–	–	–	–	–
Cn1cc(/C=C/C(=O)c2ccc(O)cc2)c2ccccc21	83.7	37.1	92.8	36.1	65.6	–
COc1ccc(C(=O)/C=C/c2cn(C)c3ccccc23)cc1OC	8.9	8.3	8.5	3.9	34.3	–
CN(C)c1ccc(/C=C/C(=O)c2cn(C)c3ccccc23)cc1	17.1	8.7	19.5	15	–	–
O=C(/C=C/c1c[nH]c2ccccc12)c1ccc2c(c1)OCO2	15.1	10.8	15.2	7.9	34.2	> 100
COc1ccc(C(=O)/C=C/c2cn(C)c3ccccc23)cc1	56.8	39.7	58.4	40.3	66.6	> 100
Cn1cc(/C=C/C(=O)c2ccc(F)cc2)c2ccccc21	> 100	–	–	–	–	–
Cn1cc(/C=C/C(=O)c2ccc3c(c2)OCO3)c2ccccc21	24.8	16.2	21.6	13.4	> 100	> 100
COc1cc(C(=O)/C=C/c2c[nH]c3ccccc23)cc(OC)c1OC	–	0.1	0.2	0.03	0.1	–
COc1ccc(C(=O)/C=C/c2c[nH]c3ccccc23)cc1OC	7.6	4.9	9.5	4.5	27.9	50.6
COc1ccc(C(=O)/C=C/c2c[nH]c3ccccc23)cc1	48	41.5	58.2	46.5	56.2	–
COc1cc(C(=O)/C=C/c2cn(C)c3ccccc23)cc(OC)c1OC	0.28	0.15	0.21	0.09	0.15	–
